According to ChEMBL document CHEMBL4610116, “Salicylanilide Analog Minimizes Relapse of Clostridioides difficile Infection in Mice” (J Med Chem, 2020):
≈ marks a conversion by molar mass, not a printed value. Calls of active or inactive are those of the source. The calls are words filed in the database; no cut-off is given here.

Columns and labels:
[1] = system: Clostridioides difficile; assay: Antimicrobial activity against Clostridioides difficile CD10463 incubated for 20 to 24 hrs by broth microdilution method; format: functional
Method in brief: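 Broth microdilution in pre-reduced BHIS using two-fold serial dilutions and ~5 × 10⁵ cfu/mL inoculum. Incubated 20–24 h at 37°C, anaerobic (8% H₂, 8% CO₂, 84% N₂). MIC read by the Lambert-Pearson method; duplicates.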

[2] = system: Clostridioides difficile; assay: (§1) Suppression of relapse of Clostridioides difficile 630 infection in cefoperazone-treated C57BL/6J mouse model of recurrent Clostridioides difficile 630 infection assessed as reduction in body weight loss at 0.4 mg/ml, po for 5 days from day 4 to 9 after infection with spores and measured on day 3; format: functional, organism-based
Method in brief: (§2)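 Cefoperazone 0.5 mg/ml in drinking water for 5 days, then 2-day washout, in 5-week-old male and female C57BL/6J mice. Oral gavage of 10⁵ C. difficile 630 spores on day 0. Vancomycin 0.4 mg/mL given in drinking water ad libitum on days 4–9. Body weight recorded daily and clinical signs watched for 14 days; n=6 per group.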

[3] = system: Clostridioides difficile; assay: as §1, with “in microbial load (total vegetative cells plus spores)” for “in body weight loss”, “day 7” for “day 3”; format: functional, organism-based
Method in brief: (§3)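 Strain 630 spore challenge (10⁵, gavage) of cefoperazone-treated mice; vancomycin 0.4 mg/mL in drinking water on days 4–9. Feces diluted 1:10 in PBS and settled anaerobically 30 min. Ten-fold dilutions plated on TCCFA, incubated anaerobically at 37°C for 24 h. Result is CFU/g feces of total vegetative cells plus spores from unheated samples. Mixed-effect model with Tukey post test.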

[4] = system: Clostridioides difficile; assay: as §1, with “day 3 after drug cessation” for “day 3”; format: functional, organism-based; method in brief: as §2
[5] = system: Clostridioides difficile; assay: as §1, with “reduction in microbial load in feces (total vegetative cells plus spores) at 0.4” for “reduction in body weight loss at 0.4”, “day 3 after drug cessation” for “day 3”; format: functional, organism-based; method in brief: as §3
[6] = system: Clostridioides difficile; assay: Suppression of relapse of Clostridioides difficile 630 infection in cefoperazone-treated C57BL/6J mouse model of recurrent Clostridioides difficile 630 infection assessed as reduction in weight loss at 0.4 mg/ml, po for 5 days from day 4 to 9 after infection with spores and measured on day 14; format: functional; design: scale not given: the % may be the effect or the level left; method in brief: as §2
[7] = system: Clostridioides difficile; assay: (§4) Suppression of relapse of Clostridioides difficile 630 infection in cefoperazone-treated C57BL/6J mouse model of recurrent Clostridioides difficile 630 infection assessed as reduction in clinical illness at 0.4 mg/ml, po for 5 days from day 4 to 9 after infection with spores measured on day day 14; format: functional, organism-based; method in brief: as §2
[8] = system: Clostridioides difficile; assay: as §4, with “histopathological summary scores” for “clinical illness”; format: functional, organism-based
[9] = system: Clostridioides difficile; assay: as §4, with “group-Bacteroidaceae level” for “clinical illness”; format: functional, organism-based
Method in brief: (§5)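 Infection model: cefoperazone 0.5 mg/ml in drinking water for 5 days, 2-day washout, then 10⁵ strain 630 spores by gavage. Vancomycin 0.4 mg/mL in drinking water, days 4–9. Cecal tissue snips taken at day 14 necropsy; gut bacterial community profiled by 16S rRNA gene sequencing on Illumina MiSeq. n=6 per group.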

[10] = system: Clostridioides difficile; assay: as §4, with “group-Proteobacteria level” for “clinical illness”; format: functional, organism-based; method in brief: as §5

SMILES	MIC [1]	also measured
CN[C@H](CC(C)C)C(=O)N[C@H]1C(=O)N[C@@H](CC(N)=O)C(=O)N[C@H]2C(=O)N[C@H]3C(=O)N[C@H](C(=O)N[C@H](C(=O)O)c4cc(O)cc(O)c4-c4cc3ccc4O)[C@H](O)c3ccc(c(Cl)c3)Oc3cc2cc(c3O[C@@H]2O[C@H](CO)[C@@H](O)[C@H](O)[C@H]2O[C@H]2C[C@](C)(N)[C@H](O)[C@H](C)O2)Oc2ccc(cc2Cl)[C@H]1O [VANCOMYCIN]	2.1 µM (≈ 3.04 µg/mL)	Activity [2]: Active; Activity [3]: Active; Activity [4]: inactive; Activity [5]: inactive; Activity [6]: 10 - 26%; Activity [7]: inactive; Activity [8]: inactive; Activity [9]: inactive; Activity [10]: inactive
O=C(Nc1ccc(Oc2ccc(Cl)cc2)c(F)c1)c1cc(Cl)cc(Cl)c1O	0.135 µM (≈ 0.0576 µg/mL)	
O=C(Nc1ccc(Oc2ccc(Cl)cc2)c(Cl)c1)c1cc(Cl)cc(Cl)c1O	0.11 µM (≈ 0.0487 µg/mL)	
O=C(Nc1ccc(Oc2ccc(Cl)cc2)c(Br)c1)c1cc(Cl)cc(Cl)c1O	0.1 µM (≈ 0.0488 µg/mL)	
O=C(Nc1ccc(Oc2ccc(Cl)cc2)cc1)c1cc(Cl)cc(Cl)c1O	1.4 µM (≈ 0.572 µg/mL)	
N#Cc1cc(NC(=O)c2cc(Cl)cc(Cl)c2O)ccc1Oc1ccc(Cl)cc1	0.37 µM (≈ 0.16 µg/mL)	
COc1cc(NC(=O)c2cc(Cl)cc(Cl)c2O)ccc1Oc1ccc(Cl)cc1	2.6 µM (≈ 1.14 µg/mL)	
O=C(Nc1cc(I)c(Oc2ccc(Cl)cc2)c(I)c1)c1cc(Cl)cc(Cl)c1O	0.075 µM (≈ 0.0495 µg/mL)	
COc1cc(Oc2ccc(Cl)cc2)ccc1NC(=O)c1cc(Cl)cc(Cl)c1O	3.6 µM (≈ 1.58 µg/mL)	
O=C(Nc1ccc(Oc2ccc(Cl)cc2)cc1Br)c1cc(Cl)cc(Cl)c1O	0.18 µM (≈ 0.0878 µg/mL)	
O=C(Nc1ccc(Oc2ccc(Cl)cc2)c(I)c1)c1cc(Cl)cc(Cl)c1O	0.6 µM (≈ 0.321 µg/mL)	
O=C(Nc1ccc(Oc2ccc(Cl)cc2)cc1I)c1cc(Cl)cc(Cl)c1O	0.17 µM (≈ 0.0909 µg/mL)	
O=C(Nc1cc([N+](=O)[O-])c(Oc2ccc(Cl)cc2)c([N+](=O)[O-])c1)c1cc(Cl)cc(Cl)c1O	> 2 µM	
